From ChEMBL document CHEMBL1121369, “Antihypertensive (2-aminoethyl)thiourea derivatives. 1” (J Med Chem, 1980)
Several values for one entry are separate records, joined by “and”; a condition that tells them apart may be missing. Equal entries are not always repeated.

Legend:
Rattus norvegicus [1] = assay: Compound is measured for oral antihypertensive activity in groups of 6-12 conscious spontaneously hypertensive rats at 50 mg/kg(fall in systolic blood pressure 6-24 hr after dosing); assay type: functional, Artery
Procedure, shortened: (§1)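 Male spontaneously hypertensive rats of Wistar–Okamoto origin (12–15 weeks old, bred in-house) were dosed orally, in groups of 6–12 and conscious. Each rat was warmed for 5–10 min at 37–38 °C, then restrained. Systolic pressure was read indirectly at the tail with an occluding cuff and a piezoelectric pulse transducer, before dosing and at 1, 3, 6 and 24 h after.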

Rattus norvegicus [2] = assay: Compound is measured for oral antihypertensive activity in groups of 6-12 conscious spontaneously hypertensive rats at 10 mg/kg; assay type: functional; procedure, shortened: as §1
Rattus norvegicus [3] = assay: Compound is measured for oral antihypertensive activity in groups of 6-12 conscious spontaneously hypertensive rats at 250 mg/kg; assay type: functional; procedure, shortened: as §1
Rattus norvegicus [4] = assay: Compound is measured for oral antihypertensive activity in groups of 6-12 deoxy-corticosterone-sodium hypertensive (DOCA-Na) rats at 10 mg/kg; assay type: functional
Procedure, shortened: (§2)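 DOCA-Na rats were given two weeks to become hypertensive (systolic above 200 mmHg) and were then dosed orally, in groups of 6–12 and unanesthetized. Rats were warmed for 5–10 min at 37–38 °C and restrained. Systolic tail pressure was read with a cuff and pneumatic pulse transducer, before dosing and at 1, 3, 6 and 24 h post-dose.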

Rattus norvegicus [5] = assay: Compound is measured for oral antihypertensive activity in groups of 6-12 conscious spontaneously hypertensive rats at 100 mg/kg; assay type: functional; procedure, shortened: as §1
Rattus norvegicus [6] = assay: Compound is measured for oral antihypertensive activity in groups of 6-12 conscious spontaneously hypertensive rats at 75 mg/kg; assay type: functional; procedure, shortened: as §1
Rattus norvegicus [7] = assay: Compound is measured for oral antihypertensive activity in groups of 6-12 conscious spontaneously hypertensive rats at 200 mg/kg; Range is 15-20%; assay type: functional; procedure, shortened: as §1
Rattus norvegicus [8] = assay: Compound is measured for oral antihypertensive activity in groups of 6-12 conscious spontaneously hypertensive rats at 100 mg/kg; Range is 15-20%; assay type: functional; procedure, shortened: as §1
[9] = Therapeutic ratio is oral dose producing sedation/reduction in blood pressure; assay type: ADME, tissue-based
[10] = Therapeutic ratio is oral dose producing sedation/reduction in blood pressure; Range is 30-60; assay type: ADME, tissue-based
Rattus norvegicus [11] = assay: Compound is measured for oral antihypertensive activity in groups of 6-12 conscious spontaneously hypertensive rats at 1 mg/kg; Range is 15-20%; assay type: functional; procedure, shortened: as §1
Rattus norvegicus [12] = assay: Compound is measured for oral antihypertensive activity in groups of 6-12 conscious spontaneously hypertensive rats at 10 mg/kg (fall in systolic blood pressure 6-24 hr after dosing); assay type: functional, Artery; procedure, shortened: as §1
Rattus norvegicus [13] = assay: Compound is measured for oral antihypertensive activity in groups of 6-12 deoxy-corticosterone-sodium hypertensive (DOCA-Na) rats at 1 mg/kg; Range is 15-20%; assay type: functional; procedure, shortened: as §2
Rattus norvegicus [14] = assay: (§3) Oral dose required to cause 20% fall in sedation; Increase in foot shock rate; assay type: functional
Procedure, shortened: (§4)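 Male Charles River C-D rats and squirrel monkeys were trained to press a lever at a stable rate to postpone a 5-s foot shock, given every 20 s on failure. Drugs were given orally, with control sessions before, between and after test sessions. Avoidance-rate decrease and the increase in shocks/hour were recorded. Significance threshold: a 12% decrease or 4 extra shocks/hour (p ≤ 0.05).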

Monkey = assay: as §3; assay type: functional; procedure, shortened: as §4
Canis familiaris [15] = assay: (§5) Oral dose required to cause 20% fall in blood pressure; assay type: functional, Canis lupus familiaris
Rattus norvegicus [16] = assay: Compound is measured for oral antihypertensive activity in groups of 6-12 deoxy-corticosterone-sodium hypertensive (DOCA-Na) rats at 10 mg/kg (fall in systolic blood pressure 6-24 hr after dosing); assay type: functional, Artery; procedure, shortened: as §2
Rattus norvegicus [17] = assay: Compound is measured for oral antihypertensive activity in groups of 6-12 deoxy-corticosterone-sodium hypertensive (DOCA-Na) rats at 0.5 mg/kg; assay type: functional; procedure, shortened: as §2
Rattus norvegicus [18] = assay: Oral dose required to cause 20% fall in sedation; Decrease spontaneous motor activity; assay type: functional
Procedure, shortened: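 Normotensive rats were dosed orally. Spontaneous motor activity was counted with an electronic motility meter over a 10-min period starting 1 h after dosing. The dose was estimated from dose–response curves, with 95% fiducial limits.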

Rattus norvegicus [19] = assay: as §5; assay type: functional
Canis familiaris [20] = assay: Oral dose required to cause 20% fall in sedation; Range is 30-60; assay type: functional, Canis lupus familiaris
Rattus norvegicus [21] = assay: Compound is measured for oral antihypertensive activity in groups of 6-12 conscious spontaneously hypertensive rats at 0.5 mg/kg; assay type: functional; procedure, shortened: as §1
Rattus norvegicus [22] = assay: Compound is measured for oral antihypertensive activity in groups of 6-12 deoxy-corticosterone-sodium hypertensive (DOCA-Na) rats at 10 mg/kg; Range is 10-15%; assay type: functional; procedure, shortened: as §2
Rattus norvegicus [23] = assay: Compound is measured for oral antihypertensive activity in groups of 6-12 conscious spontaneously hypertensive rats at 250 mg/kg; Range is 10-15%; assay type: functional; procedure, shortened: as §1
Rattus norvegicus [24] = assay: Compound is measured for oral antihypertensive activity in groups of 6-12 conscious spontaneously hypertensive rats at 60 mg/kg; assay type: functional; procedure, shortened: as §1
Rattus norvegicus [25] = assay: Compound is measured for oral antihypertensive activity in groups of 6-12 deoxy-corticosterone-sodium hypertensive (DOCA-Na) rats at 60 mg/kg(fall in systolic blood pressure 6-24 h after dosing); assay type: functional, Artery; procedure, shortened: as §2
Rattus norvegicus [26] = assay: Compound is measured for oral antihypertensive activity in groups of 6-12 conscious spontaneously hypertensive rats at 175 mg/kg; assay type: functional; procedure, shortened: as §1
Rattus norvegicus [27] = assay: Compound is measured for oral antihypertensive activity in groups of 6-12 conscious spontaneously hypertensive rats at 10 mg/kg(fall in systolic blood pressure 6-24 hr after dosing); assay type: functional, Artery; procedure, shortened: as §1
Rattus norvegicus [28] = assay: Compound is measured for oral antihypertensive activity in groups of 6-12 deoxy-corticosterone-sodium hypertensive (DOCA-Na) rats at 10 mg/kg(fall in systolic blood pressure 6-24 hr after dosing); assay type: functional, Artery; procedure, shortened: as §2
Rattus norvegicus [29] = assay: Compound is measured for oral antihypertensive activity in groups of 6-12 conscious spontaneously hypertensive rats at 85 mg/kg; assay type: functional; procedure, shortened: as §1
Rattus norvegicus [30] = assay: Compound is measured for oral antihypertensive activity in groups of 6-12 deoxy-corticosterone-sodium hypertensive (DOCA-Na) rats at 10 mg/kg; Range is 15-20%; assay type: functional; procedure, shortened: as §2
Rattus norvegicus [31] = assay: Compound is measured for oral antihypertensive activity in groups of 6-12 conscious spontaneously hypertensive rats at 10 mg/kg; Range is 15-20%; assay type: functional; procedure, shortened: as §1
Rattus norvegicus [32] = assay: Compound is measured for oral antihypertensive activity in groups of 6-12 deoxy-corticosterone-sodium hypertensive (DOCA-Na) rats at 1 mg/kg; assay type: functional; procedure, shortened: as §2
Rattus norvegicus [33] = assay: Compound is measured for oral antihypertensive activity in groups of 6-12 deoxy-corticosterone-sodium hypertensive (DOCA-Na) rats at 5 mg/kg; Range is 10-15%; assay type: functional; procedure, shortened: as §2
Rattus norvegicus [34] = assay: Compound is measured for oral antihypertensive activity in groups of 6-12 conscious spontaneously hypertensive rats at 1 mg/kg (fall in systolic blood pressure 6-24 hr after dosing); assay type: functional, Artery; procedure, shortened: as §1
Rattus norvegicus [35] = assay: Compound is measured for oral antihypertensive activity in groups of 6-12 conscious spontaneously hypertensive rats at 45 mg/kg; Range is 10-15%; assay type: functional; procedure, shortened: as §1
Rattus norvegicus [36] = assay: Compound is measured for oral antihypertensive activity in groups of 6-12 conscious spontaneously hypertensive rats at 160 mg/kg; Range is 15-20%; assay type: functional; procedure, shortened: as §1
Rattus norvegicus [37] = assay: Compound is measured for oral antihypertensive activity in groups of 6-12 conscious spontaneously hypertensive rats at 30 mg/kg; assay type: functional; procedure, shortened: as §1
in vivo = conditions: blood, po

## NCC/N=C(\S)Nc1c(Cl)cc([N+](=O)[O-])cc1Cl.O=C(O)/C=C\C(=O)O
Rattus norvegicus [1]
  Effect: >20%
Rattus norvegicus [2]
  Effect: <10%

## N/N=C(\S)Nc1c(Cl)cccc1Cl
Rattus norvegicus [3]
  Effect: <10%

## NCCNC(=O)Nc1c(Cl)cccc1Cl
Rattus norvegicus [3]
  Effect: <10%
Rattus norvegicus [4]
  Effect: <10%

## CCOC(=O)CC/N=C(\S)Nc1c(Cl)cccc1Cl
Rattus norvegicus [5]
  Effect: <10%

## CNCC/N=C(\S)Nc1c(Cl)cccc1Cl.O=C(O)/C=C\C(=O)O
Rattus norvegicus [5]
  Effect: <10%

## N#CCCNC(=S)Nc1c(Cl)cccc1Cl
Rattus norvegicus [6]
  Effect: <10%

## NCCC/N=C(\S)Nc1c(Cl)cccc1Cl
Rattus norvegicus [7]
  Effect: 15%

## CCO.NCC/N=C(\S)Nc1c(F)cccc1F.O=C(O)CCC(=O)O
Rattus norvegicus [2]
  Effect: <10%
Rattus norvegicus [4]
  Effect: <10%

## COc1cccc(OC)c1/N=C(\S)NCCN.O=C(O)/C=C\C(=O)O
Rattus norvegicus [5]
  Effect: <10%

## NCC/N=C(\S)Nc1c(Cl)cc(Cl)cc1Cl.O=C(O)/C=C\C(=O)O
Rattus norvegicus [8]
  Effect: 15%
Rattus norvegicus [2]
  Effect: <10%

## NCC/N=C(\S)Nc1c(Cl)cccc1Cl.O=C(O)/C=C\C(=O)O
[9]
  Ratio: 0.28 and 0.71
[10]
  selectivity ratio: 30
Rattus norvegicus [11]
  Effect: 15%
Rattus norvegicus [12]
  Effect: >20%
Rattus norvegicus [13]
  Effect: 15%
Rattus norvegicus [14]
  Dose: 1.7 mg/kg
Monkey
  Dose: >64 mg/kg
Canis familiaris [15]
  Dose: 1 mg/kg
Rattus norvegicus [16]
  Effect: >20%
Rattus norvegicus [17]
  Effect: <10%
Rattus norvegicus [18]
  Dose: 0.69 mg/kg
Rattus norvegicus [19]
  Dose: 2.4 mg/kg
Canis familiaris [20]
  Dose: 30 mg/kg
Rattus norvegicus [21]
  Effect: <10%

## NCC/N=C(\N)Nc1c(Cl)cccc1Cl
Rattus norvegicus [22]
  Effect: 10%
Rattus norvegicus [23]
  Effect: 10%

## N/C(S)=N/c1c(Cl)cccc1Cl
Rattus norvegicus [24]
  Effect: <10%
Rattus norvegicus [25]
  Effect: < 10%

## Cc1ccc(/N=C(\S)NCCN)c(Cl)c1.O=C(O)/C=C\C(=O)O
Rattus norvegicus [5]
  Effect: <10%

## O=C(O)CC/N=C(\S)Nc1c(Cl)cccc1Cl
Rattus norvegicus [5]
  Effect: <10%

## OCC/N=C(\S)Nc1c(Cl)cccc1Cl
Rattus norvegicus [26]
  Effect: <10%

## NCC/N=C(\S)Nc1c(Br)cccc1Br
Rattus norvegicus [11]
  Effect: 15%
Rattus norvegicus [27]
  Effect: >20%
Rattus norvegicus [28]
  Effect: >20%

## CNCCN(C)/C(S)=N/c1c(Cl)cccc1Cl.O=C(O)/C=C\C(=O)O
Rattus norvegicus [29]
  Effect: <10%

## CC(=O)NCC/N=C(\N)Nc1c(Cl)cccc1Cl
Rattus norvegicus [3]
  Effect: <10%
Rattus norvegicus [4]
  Effect: <10%

## NC(=O)CC/N=C(\S)Nc1c(Cl)cccc1Cl
Rattus norvegicus [5]
  Effect: <10%

## CS/C(=N\CCN)Nc1c(Cl)cccc1Cl
Rattus norvegicus [30]
  Effect: 15%
Rattus norvegicus [31]
  Effect: 15%

## Cc1cccc(C)c1/N=C(\S)NCCN.O=C(O)CCC(=O)O
Rattus norvegicus [31]
  Effect: 15%
Rattus norvegicus [28]
  Effect: >20%

## NCC/N=C(\S)Nc1cccc(Cl)c1Cl.O=C(O)/C=C\C(=O)O
Rattus norvegicus [32]
  Effect: <10%
Rattus norvegicus [33]
  Effect: 10%
Rattus norvegicus [27]
  Effect: >20%
Rattus norvegicus [34]
  Effect: >20%
Rattus norvegicus [28]
  Effect: >20%
Rattus norvegicus [21]
  Effect: <10%

## NS(=O)(=O)CC/N=C(\S)Nc1c(Cl)cccc1Cl
Rattus norvegicus [8]
  Effect: 15%

## Cc1ccc(/N=C(\S)NCCN)c(C)c1.O=C(O)/C=C\C(=O)O
Rattus norvegicus [5]
  Effect: <10%

## CN1CCN(/C(S)=N/c2c(Cl)cccc2Cl)CC1.Cl
Rattus norvegicus [24]
  Effect: <10%

## CCN(CC)CC/N=C(\S)Nc1c(Cl)cccc1Cl.Cl
Rattus norvegicus [35]
  Effect: 10%

## CN1CCN(CC/N=C(\S)Nc2c(Cl)cccc2Cl)CC1.Cl.Cl
Rattus norvegicus [36]
  Effect: 15%

## Cl.NCC/N=C(\S)Nc1ccccc1
Rattus norvegicus [2]
  Effect: <10%

## Cl.N=C(N)CC/N=C(\S)Nc1c(Cl)cccc1Cl
Rattus norvegicus [5]
  Effect: <10%

## Cl.S=C(NCCN1CCCCC1)Nc1c(Cl)cccc1Cl
Rattus norvegicus [37]
  Effect: <10%

## Clc1cccc(Cl)c1NC1=NCCN1 [CLONIDINE]
[9]
  Ratio: 3
  selectivity ratio: 1.83
In vivo
  selectivity ratio: 0.8
Monkey
  Dose: 0.7 mg/kg
Canis familiaris [15]
  Dose: 0.3 mg/kg
Rattus norvegicus [17]
  Effect: >20%
Rattus norvegicus [19]
  Dose: 0.06 mg/kg
Rattus norvegicus [21]
  Effect: >20%
